What all share (format): functional
Experiment [1] concerns MCF7. The experiment is described as follows: Estrogenic effect in human MCF7 cells assessed as stimulation of cell proliferation at 1 ug/ml relative to control by [3H]hypoxanthine incorporation assay. The essentials: (§1)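 MCF-7 cells were grown to confluence in DMEM with 10% FBS, trypsinized, and viable cells (Trypan blue) seeded at 10 000/well in phenol red-free medium. After overnight attachment, tamoxifen (2 μM) was added for 24 h. Cells were washed with Ca/Mg-free PBS, then exposed to test agents for 1 day. Triplicates; % proliferation scaled with no-compound as 0% and β-estradiol 10 nM as 100%; Dunnett's test.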

The subject of experiment [2] is MCF7. The experiment is described as follows: Estrogenic effect in human MCF7 cells assessed as stimulation of cell proliferation at 0.1 ug/ml relative to control by [3H]hypoxanthine incorporation assay. The essentials:
as §1

Experiment [3] concerns MCF7. The experiment is described as follows: Estrogenic effect in human MCF7 cells assessed as stimulation of cell proliferation at 10 ug/ml relative to control by [3H]hypoxanthine incorporation assay. The essentials:
as §1

Experiment [4] concerns MCF7. Description: Estrogenic effect in human MCF7 cells assessed as stimulation of cell proliferation at 1 nM relative to control by [3H]hypoxanthine incorporation assay. In short, it runs like this: (§2)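 MCF-7 cells were grown to confluence in DMEM with 10% FBS, trypsinized, and viable cells (Trypan blue) seeded at 10 000/well in phenol red-free medium. After overnight attachment, tamoxifen (2 μM) was added for 24 h. Cells were washed with Ca/Mg-free PBS, then exposed to test agents for 1 day. [3H]-hypoxanthine (9.25 kBq/well) was added for 12 h. Triplicates; % proliferation scaled with no-compound as 0% and β-estradiol 10 nM as 100%; Dunnett's test.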

Experiment [5] relates to MCF7. Description: Estrogenic effect in human MCF7 cells assessed as stimulation of cell proliferation at 0.1 nM relative to control by [3H]hypoxanthine incorporation assay. In short, it runs like this: as §2
In experiment [6] the test system is MCF7. Description: Estrogenic effect in human MCF7 cells assessed as stimulation of cell proliferation at 10 nM relative to control by [3H]hypoxanthine incorporation assay. The essentials: as §2

Turning to `CC1=CC(=O)[C@@H]2[C@@](C)(CC1)CC[C@@]2(O)C(C)C`, the figures for the Activity in the experiment with MCF7 [1], in the experiment on MCF7 [2] and in the experiment with MCF7 [3] were 97.5%, 308.2% and 181.4%, respectively.

With `C/C=C(/C)C(=O)O[C@@]1(C)CCC2=C(C(C)C)[C@@H](OCC)C[C@]2(C)CC1=O`, the Activity with MCF7 [1] was 321.4%; in the experiment on MCF7 [2], 223.9%; in the experiment with MCF7 [3], 974.4%.

`CC1=CC(=O)[C@@H]2[C@](C)(CC[C@@]2(O)C(C)C)CC1=O`: the Activity in the experiment with MCF7 [1] is on record as -26.5%; in the experiment with MCF7 [2] it was 5.9%; in the experiment on MCF7 [3] it was -285.7%.

On to `C[C@]12CC[C@@H]3c4ccc(O)cc4CC[C@H]3[C@@H]1CC[C@@H]2O` [ESTRADIOL], for which the values for the Activity in the experiment with MCF7 [4], in the experiment on MCF7 [5] and in the experiment with MCF7 [6] were 130.3%, 74.6% and 100%, respectively.

In the case of `O=c1c(-c2ccc(O)cc2)coc2cc(O)cc(O)c12` [GENISTEIN], the Activity in the experiment with MCF7 [1] is reported as 114.8%; in the experiment with MCF7 [2], -72.4%; with MCF7 [3], -76.7%.

The values above are taken from ChEMBL document CHEMBL1158723, “Daucane sesquiterpenes from Ferula hermonis” (2005).
